The target of series [1] is T1, FtsZ-FtsA co-filaments (Escherichia coli, UniProt P0A9A6+P0ABH0).
T1 sequence (P0ABH0 1-420): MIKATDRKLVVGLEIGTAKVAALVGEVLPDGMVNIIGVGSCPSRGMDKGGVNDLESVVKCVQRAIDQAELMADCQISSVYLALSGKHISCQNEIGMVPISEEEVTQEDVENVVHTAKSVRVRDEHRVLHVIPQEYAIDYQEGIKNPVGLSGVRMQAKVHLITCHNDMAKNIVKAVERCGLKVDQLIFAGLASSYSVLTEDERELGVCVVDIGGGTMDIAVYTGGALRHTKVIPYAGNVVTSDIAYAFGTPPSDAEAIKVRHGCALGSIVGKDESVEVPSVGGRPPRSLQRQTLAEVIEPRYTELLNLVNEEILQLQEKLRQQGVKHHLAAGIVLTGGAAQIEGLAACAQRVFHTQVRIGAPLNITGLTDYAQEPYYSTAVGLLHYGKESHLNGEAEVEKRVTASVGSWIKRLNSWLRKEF
T1 sequence (P0A9A6 1-383 partner): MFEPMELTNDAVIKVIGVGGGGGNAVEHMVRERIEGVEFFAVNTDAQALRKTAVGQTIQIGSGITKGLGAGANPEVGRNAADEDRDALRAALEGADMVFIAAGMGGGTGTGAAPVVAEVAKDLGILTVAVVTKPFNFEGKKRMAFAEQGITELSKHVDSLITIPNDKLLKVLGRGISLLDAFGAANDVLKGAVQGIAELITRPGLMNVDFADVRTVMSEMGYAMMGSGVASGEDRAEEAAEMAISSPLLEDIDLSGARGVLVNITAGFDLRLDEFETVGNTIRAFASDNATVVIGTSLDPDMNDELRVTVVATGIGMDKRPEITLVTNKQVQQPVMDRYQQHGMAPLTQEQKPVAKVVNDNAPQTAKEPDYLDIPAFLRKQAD
Nature of the series: FRAP on supported lipid membranes. As to conditions: mean±SD. Summed up: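 Treadmilling patterns were formed on supported lipid membranes with 0.2 mol-% tris-Ni-NTA or 1 mol-% mono-Ni-NTA, using FtsA (0.45-0.6 μM) and FtsZ (1.5-1.8 μM) in 50 mM Tris-HCl pH 7.4, 150 mM KCl, 5 mM MgCl2 with 4 mM ATP/4 mM GTP. His-tagged FtsN cytoplasmic peptide went onto tris-Ni-NTA membranes. A ~15 μm x 15 μm area was bleached and imaged at 2 s/frame; a mono-exponential fit gave the half-time.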

Series [2] has as its target T1, FtsZ-FtsA co-filaments. Nature of the series: Single molecule diffusion and confinement time analysis on supported bilayers. The following applies: Cy5-labelled single molecules in presence of Alexa488-FtsZ pattern, Gaussian fit. The method, boiled down:
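FtsA (0.45-0.6 μM) and FtsZ (1.5-1.8 μM) with 4 mM ATP/GTP formed steady-state patterns on supported membranes. Unlabelled His-tagged FtsN cytoplasmic peptide (1 μM) was added from solution with 10-20 pM Cy5-labelled peptide (wild-type or variant). TIRF tracking ran at 10 Hz. Diffusion-coefficient density distributions were fitted with a Gaussian (FtsZ, FtsA) or a double Gaussian (FtsN).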

Series [3] is described as follows: Sedimentation velocity analytical ultracentrifugation. The format is physicochemical, Escherichia coli. The method, boiled down: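 Full-length FtsN was loaded at 9-20 μM and read by Rayleigh interference and 280 nm absorbance. Alexa488-FtsA was loaded at 4 μM and read at 495 nm. c(s) distributions came from least-squares boundary modelling.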
In series [4] the target is FtsZ-FtsA co-filaments on supported lipid membranes (E. coli) (UniProt P0A9A6). Nature of the series: single-molecule tracking by TIRF microscopy on supported lipid bilayers.
Series [5] shares this target. Nature of the series: TIRF microscopy of purified proteins on supported lipid bilayers.
Series [6] deals with the molecule itself. Nature of the series: single-molecule tracking by TIRF microscopy on supported lipid bilayers.
For series [7], the target named is T2, FtsA (E. coli, UniProt P0ABH0 1-420).
T2 sequence: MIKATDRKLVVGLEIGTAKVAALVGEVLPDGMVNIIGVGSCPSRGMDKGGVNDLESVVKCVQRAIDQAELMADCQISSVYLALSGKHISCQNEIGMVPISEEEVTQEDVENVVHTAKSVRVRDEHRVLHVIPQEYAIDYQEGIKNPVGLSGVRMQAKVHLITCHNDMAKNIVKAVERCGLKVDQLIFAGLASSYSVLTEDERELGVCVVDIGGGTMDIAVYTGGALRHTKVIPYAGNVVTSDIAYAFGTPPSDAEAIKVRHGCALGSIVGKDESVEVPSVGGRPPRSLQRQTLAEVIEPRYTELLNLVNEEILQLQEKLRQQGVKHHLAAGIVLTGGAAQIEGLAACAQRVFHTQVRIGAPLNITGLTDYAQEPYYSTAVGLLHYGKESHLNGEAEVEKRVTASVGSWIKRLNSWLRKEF
Nature of the series: TIRF microscopy of purified proteins on supported lipid bilayers.

For series [8], the target named is T3, FtsA (Escherichia coli, UniProt P0ABH0).
T3 sequence (P0ABH0 1-420): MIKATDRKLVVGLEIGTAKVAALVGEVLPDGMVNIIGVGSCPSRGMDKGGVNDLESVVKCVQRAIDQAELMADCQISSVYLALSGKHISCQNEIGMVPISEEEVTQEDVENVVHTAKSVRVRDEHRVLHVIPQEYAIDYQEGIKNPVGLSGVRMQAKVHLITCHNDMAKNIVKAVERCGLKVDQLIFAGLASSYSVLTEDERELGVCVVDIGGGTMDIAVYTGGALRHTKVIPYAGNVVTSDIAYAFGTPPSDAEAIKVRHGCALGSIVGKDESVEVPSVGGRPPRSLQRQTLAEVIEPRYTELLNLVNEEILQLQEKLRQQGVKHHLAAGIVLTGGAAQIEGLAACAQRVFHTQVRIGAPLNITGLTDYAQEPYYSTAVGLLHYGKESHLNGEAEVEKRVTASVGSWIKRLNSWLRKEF
The format is binding. The following applies: MST.

Series [9] concerns the target T2, FtsA. Nature of the series: MST.
Series [10] addresses T2, FtsA. Nature of the series: MST. This is another data set of the same source.

Like-named read-outs stand apart in the source and are kept apart here.

For `CCCCCCCC/C=C\CCCCCCCC(=O)OC[C@H](COP(=O)(O)OCCNS(=O)(=O)c1ccc(-c2c3ccc(=[N+](CC)CC)cc-3oc3cc(N(CC)CC)ccc23)c(S(=O)(=O)[O-])c1)OC(=O)CCCCCCC/C=C\CCCCCCCC` [rhodamine-PE, 1,2-dioleoyl-sn-glycero-3-phosphoethanolamine-N-(lissaminerhodamine B sulfonyl)], the “half-time of fluorescence recovery Ƭ0.5, + FtsA/Z” value in series [1] (after FtsA and FtsZ added) was found to be 17.7 ± 0.2 s. In addition, the “half-time of fluorescence recovery Ƭ0.5, alone” value in [1] (without FtsA and FtsZ) is 12.8 ± 3.4 s.
With “FtsA: E. coli FtsA (UP P0ABH0), membrane anchor of FtsZ, purified”, the “diffusion coefficient (Dcoef) of single trajectories” value in series [2] came out at 0.0016 ± 0.0003 μm^2/s. The “sedimentation coefficient, main peak” value in series [3] (AlexaFluor488-FtsA in the absence of FtsN, n=2) was ~ 2 S.
As to “FtsN_(cyto)His, cytoplasmic peptide of FtsN”, in series [4], the confinement time stood at 0.41 s and the frequency of confinement events relative to FtsN (cyto-DDEE)His stood at 3 fold. This molecule also returned a colocalization efficiency with FtsZ (Pearson correlation coefficient) in series [5] of 0.62.
“FtsZ: E. coli tubulin-related GTPase FtsZ (UP P0A9A6), purified, fluorescently labelled”: in series [2], the “diffusion coefficient (Dcoef) of single trajectories” value is “below 1x10^-4 μm^2/s”.

B1: FtsZ (natural protein)
chain: MFEPMELTNDAVIKVIGVGGGGGNAVEHMVRERIEGVEFFAVNTDAQALRKTAVGQTIQIGSGITKGLGAGANPEVGRNAADEDRDALRAALEGADMVFIAAGMGGGTGTGAAPVVAEVAKDLGILTVAVVTKPFNFEGKKRMAFAEQGITELSKHVDSLITIPNDKLLKVLGRGISLLDAFGAANDVLKGAVQGIAELITRPGLMNVDFADVRTVMSEMGYAMMGSGVASGEDRAEEAAEMAISSPLLEDIDLSGARGVLVNITAGFDLRLDEFETVGNTIRAFASDNATVVIGTSLDPDMNDELRVTVVATGIGMDKRPEITLVTNKQVQQPVMDRYQQHGMAPLTQEQKPVAKVVNDNAPQTAKEPDYLDIPAFLRKQAD
Take B1: the binding result in series [6] and in [7] was “binds” throughout.

B2: Full-length FtsN (His6) (natural protein)
chain: MAQRDYVRRSQPAPSRRKKSTSRKKQRNLPAVSPAMVAIAAAVLVTFIGGLYFITHHKKEESETLQSQKVTGNGLPPKPEERWRYIKELESRQPGVRAPTEPSAGGEVKTPEQLTPEQRQLLEQMQADMRQQPTQLVEVPWNEQTPEQRQQTLQRQRQAQQLAEQQRLAQQSRTTEQSWQQQTRTSQAAPVQAQPRQSKPASSQQPYQDLLQTPAHTTAQSKPQQAAPVARAADAPKPTAEKKDERRWMVQCGSFRGAEQAETVRAQLAFEGFDSKITTNNGWNRVVIGPVKGKENADSTLNRLKMAGHTNCIRLAAGG
Take B2: in series [8] (300 mM KCl), the “interaction with FtsA at high salt” value is “significantly weaker”. In addition, in series [8] (Alexa647-FtsA titrated with peptide or protein, n=3), the “interaction with FtsA in solution” value is reported as “Binding was observed”. The Kd in series [9] turned out to be 734 ± 23 nM; in series [10], 250 ± 51 nM. Besides, the “sedimentation coefficient, second main peak” value in series [3] (16 μM in 3.72 mM DDM, Raleigh interference, n=3, compatible with dimers) is 5.2 ± 0.1 S. Further, the “sedimentation coefficient, first main peak” value in series [3] (16 μM in 3.72 mM DDM, Raleigh interference, n=3, compatible with monomers) worked out at 4.1 ± 0.1 S.

Values taken from article PMC7048620 (Nature microbiology, 2020).
